≈ marks a conversion by molar mass, not a printed value.
How the values were obtained:
Format in all cases: functional
Staphylococcus aureus [1] = assay: Synergistic antibacterial activity against multidrug-resistant Staphylococcus aureus isolate 200 assessed as fractional Inhibitory concentration index in presence of cloxacillin by broth microdilution assay
Procedure, shortened: (§1)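 CLSI broth microdilution run on clinical MRSA isolates with each β-lactam alone, the test agent alone, and the two combined; agents dissolved in DMSO. Growth inhibition was read by eye. FIC index = FIC(compound) + FIC(β-lactam), where each FIC is the MIC in combination divided by the MIC alone. An index ≤0.5 was taken as synergy.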

Staphylococcus aureus [2] = assay: Synergistic antibacterial activity against multidrug-resistant Staphylococcus aureus isolate 3267 assessed as fractional Inhibitory concentration index in presence of meropenem by broth microdilution assay
Staphylococcus aureus [3] = assay: Synergistic antibacterial activity against multidrug-resistant Staphylococcus aureus isolate 3267 in presence of methicillin by broth microdilution assay
Procedure, shortened: (§2)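 CLSI broth microdilution on clinical MRSA isolates. MICs were measured for the β-lactam alone, the test agent alone and the two combined. Compounds were dissolved in DMSO, and growth inhibition was scored by eye. FIC index is the sum, over both agents, of MIC in combination divided by MIC alone. An FIC index ≤0.5 was taken as synergy.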

Staphylococcus aureus [4] = assay: Synergistic antibacterial activity against multidrug-resistant Staphylococcus aureus isolate 85 assessed as fractional Inhibitory concentration index in presence of meropenem by broth microdilution assay
Staphylococcus aureus [5] = assay: Antibacterial activity against Staphylococcus aureus ATCC 29213 harboring FtsZ 32 mutation after 20 hrs; conditions: ATCC 29213, 20 h
Procedure, shortened: (§3)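 Broth microdilution MIC per CLSI guidelines, compounds dissolved in DMSO. Resistant mutants were selected by serial passage of ATCC 29213 in LB at 37 °C with shaking at 250 rpm. Each 20 h culture started at half the MIC, and the concentration was doubled at each transfer. Growth inhibition was read by eye, in duplicate.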

Staphylococcus aureus [6] = assay: Synergistic antibacterial activity against multidrug-resistant Staphylococcus aureus isolate 2490 in presence of methicillin by broth microdilution assay
Procedure, shortened: (§4)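 Clinical MRSA isolate panel; compound and β-lactam tested alone and in combination by CLSI broth microdilution, compounds dissolved in DMSO, growth inhibition scored by eye, run in duplicate. FIC index = FIC(compound) + FIC(drug), each the MIC in combination divided by the MIC alone; an index ≤ 0.5 was called synergy.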

Staphylococcus aureus [7] = assay: Synergistic antibacterial activity against multidrug-resistant Staphylococcus aureus isolate 200 in presence of cefuroxime by broth microdilution assay; procedure, shortened: as §4
Staphylococcus aureus [8] = assay: Synergistic antibacterial activity against multidrug-resistant Staphylococcus aureus isolate 3580 in presence of cloxacillin by broth microdilution assay
Staphylococcus aureus [9] = assay: Synergistic antibacterial activity against multidrug-resistant Staphylococcus aureus isolate 2516 assessed as fractional Inhibitory concentration index in presence of cloxacillin by broth microdilution assay; procedure, shortened: as §1
Staphylococcus aureus [10] = assay: Antibacterial activity against multidrug-resistant Staphylococcus aureus isolate 1717 by broth microdilution assay
Procedure, shortened: (§5)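 Broth microdilution MIC per CLSI guidelines against clinical MRSA isolates, for β-lactams and test compound alone and in combination. Compounds were dissolved in DMSO. Growth was read by eye, in duplicate. FIC index = FIC(compound) + FIC(drug); synergy defined as FIC index ≤0.5.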

Staphylococcus aureus [11] = assay: Synergistic antibacterial activity against multidrug-resistant Staphylococcus aureus isolate 256 in presence of methicillin by broth microdilution assay; procedure, shortened: as §2
Staphylococcus aureus [12] = assay: Synergistic antibacterial activity against multidrug-resistant Staphylococcus aureus isolate 1449 in presence of meropenem by broth microdilution assay; procedure, shortened: as §4
Staphylococcus aureus [13] = assay: Synergistic antibacterial activity against multidrug-resistant Staphylococcus aureus isolate 417 assessed as fractional Inhibitory concentration index in presence of meropenem by broth microdilution assay
Staphylococcus aureus [14] = assay: Synergistic antibacterial activity against multidrug-resistant Staphylococcus aureus isolate 1449 assessed as fractional Inhibitory concentration index in presence of cloxacillin by broth microdilution assay; procedure, shortened: as §1
Staphylococcus aureus [15] = assay: Synergistic antibacterial activity against multidrug-resistant Staphylococcus aureus isolate 3589 assessed as fractional Inhibitory concentration index in presence of meropenem by broth microdilution assay
Staphylococcus aureus [16] = assay: Antibacterial activity against multidrug-resistant Staphylococcus aureus isolate 231 by broth microdilution assay; procedure, shortened: as §5
Staphylococcus aureus [17] = assay: Synergistic antibacterial activity against multidrug-resistant Staphylococcus aureus isolate 256 assessed as fractional Inhibitory concentration index in presence of meropenem by broth microdilution assay
Staphylococcus aureus [18] = assay: Synergistic antibacterial activity against multidrug-resistant Staphylococcus aureus isolate 774 in presence of methicillin by broth microdilution assay
Staphylococcus aureus [19] = assay: Synergistic antibacterial activity against multidrug-resistant Staphylococcus aureus isolate 1344 assessed as fractional Inhibitory concentration index in presence of amoxicillin by broth microdilution assay; procedure, shortened: as §1
Staphylococcus aureus [20] = assay: Synergistic antibacterial activity against multidrug-resistant Staphylococcus aureus isolate 417 assessed as fractional Inhibitory concentration index in presence of cloxacillin by broth microdilution assay
Staphylococcus aureus [21] = assay: Synergistic antibacterial activity against multidrug-resistant Staphylococcus aureus isolate 1136 assessed as fractional Inhibitory concentration index in presence of methicillin by broth microdilution assay; procedure, shortened: as §1
Staphylococcus aureus [22] = assay: Synergistic antibacterial activity against multidrug-resistant Staphylococcus aureus isolate 3589 in presence of cefuroxime by broth microdilution assay
Staphylococcus aureus [23] = assay: Synergistic antibacterial activity against multidrug-resistant Staphylococcus aureus isolate 3411 in presence of cefuroxime by broth microdilution assay
Staphylococcus aureus [24] = assay: Synergistic antibacterial activity against multidrug-resistant Staphylococcus aureus isolate 1402 in presence of methicillin by broth microdilution assay; procedure, shortened: as §4
Staphylococcus aureus [25] = assay: Synergistic antibacterial activity against multidrug-resistant Staphylococcus aureus isolate 1136 assessed as fractional Inhibitory concentration index in presence of amoxicillin by broth microdilution assay; procedure, shortened: as §1
Staphylococcus aureus [26] = assay: Synergistic antibacterial activity against multidrug-resistant Staphylococcus aureus isolate 2728 assessed as fractional Inhibitory concentration index in presence of meropenem by broth microdilution assay
Staphylococcus aureus [27] = assay: Synergistic antibacterial activity against multidrug-resistant Staphylococcus aureus isolate 254 in presence of meropenem by broth microdilution assay; procedure, shortened: as §2
Staphylococcus aureus [28] = assay: Synergistic antibacterial activity against multidrug-resistant Staphylococcus aureus isolate 2919 in presence of meropenem by broth microdilution assay; procedure, shortened: as §2
Staphylococcus aureus [29] = assay: Synergistic antibacterial activity against multidrug-resistant Staphylococcus aureus isolate 1717 assessed as fractional Inhibitory concentration index in presence of meropenem by broth microdilution assay; procedure, shortened: as §1
Staphylococcus aureus [30] = assay: Antibacterial activity against multidrug-resistant Staphylococcus aureus isolate 1749 by broth microdilution assay; procedure, shortened: as §5
Staphylococcus aureus [31] = assay: Synergistic antibacterial activity against multidrug-resistant Staphylococcus aureus isolate 254 in presence of cloxacillin by broth microdilution assay; procedure, shortened: as §2
Staphylococcus aureus [32] = assay: Synergistic antibacterial activity against multidrug-resistant Staphylococcus aureus isolate 3589 in presence of meropenem by broth microdilution assay
Staphylococcus aureus [33] = assay: Synergistic antibacterial activity against multidrug-resistant Staphylococcus aureus isolate 1402 in presence of amoxicillin by broth microdilution assay; procedure, shortened: as §4
Staphylococcus aureus [34] = assay: Antibacterial activity against multidrug-resistant Staphylococcus aureus isolate 2973 by broth microdilution assay; procedure, shortened: as §5
Staphylococcus aureus [35] = assay: Antibacterial activity against Staphylococcus aureus ATCC 29213 harboring FtsZ 64 mutation after 20 hrs; conditions: ATCC 29213, 20 h; procedure, shortened: as §3
Staphylococcus aureus [36] = assay: Synergistic antibacterial activity against multidrug-resistant Staphylococcus aureus isolate 358 in presence of cloxacillin by broth microdilution assay
Staphylococcus aureus [37] = assay: Synergistic antibacterial activity against multidrug-resistant Staphylococcus aureus isolate 757 assessed as fractional Inhibitory concentration index in presence of cefuroxime by broth microdilution assay

With CCCCCCCCCNc1ccc(F)c(C(N)=O)c1F the “fractional inhibitory concentration index (FICI)” value (Staphylococcus aureus [1]) was 1, the “fractional inhibitory concentration index (FICI)” value (Staphylococcus aureus [2]) was 4 and the MIC (Staphylococcus aureus [3]) was 4 mg/L. The “fractional inhibitory concentration index (FICI)” value (Staphylococcus aureus [4]) was 4, the MIC (Staphylococcus aureus [5]) was 32 mg/L (≈ 107 µM) and the MIC (Staphylococcus aureus [6]) was 4 mg/L. The MIC (Staphylococcus aureus [7]) was 2 mg/L, the MIC (Staphylococcus aureus [8]) was 1 mg/L and the “fractional inhibitory concentration index (FICI)” value (Staphylococcus aureus [9]) was 0.2. It also gave an MIC (Staphylococcus aureus [10]) of 2 mg/L (≈ 6.7 µM), an MIC (Staphylococcus aureus [11]) of 4 mg/L and an MIC (Staphylococcus aureus [12]) of 4 mg/L. The “fractional inhibitory concentration index (FICI)” value (Staphylococcus aureus [13]) was 0.2, the “fractional inhibitory concentration index (FICI)” value (Staphylococcus aureus [14]) was 0.6 and the “fractional inhibitory concentration index (FICI)” value (Staphylococcus aureus [15]) was 1.5. For the same compound, the MIC (Staphylococcus aureus [16]) was 8 mg/L (≈ 26.8 µM), the “fractional inhibitory concentration index (FICI)” value (Staphylococcus aureus [17]) was 4 and the MIC (Staphylococcus aureus [18]) was 4 mg/L. The “fractional inhibitory concentration index (FICI)” value (Staphylococcus aureus [19]) was 1.1, the “fractional inhibitory concentration index (FICI)” value (Staphylococcus aureus [20]) was 0.1 and the “fractional inhibitory concentration index (FICI)” value (Staphylococcus aureus [21]) was 0.3. The MIC (Staphylococcus aureus [22]) was 2 mg/L, the MIC (Staphylococcus aureus [23]) was 2 mg/L and the MIC (Staphylococcus aureus [24]) was 2 mg/L. For the same compound, the “fractional inhibitory concentration index (FICI)” value (Staphylococcus aureus [25]) was 1, the “fractional inhibitory concentration index (FICI)” value (Staphylococcus aureus [26]) was 2 and the MIC (Staphylococcus aureus [27]) was 8 mg/L. For the same compound, the MIC (Staphylococcus aureus [28]) was 4 mg/L, the “fractional inhibitory concentration index (FICI)” value (Staphylococcus aureus [29]) was 3 and the MIC (Staphylococcus aureus [30]) was 2 mg/L (≈ 6.7 µM). The MIC (Staphylococcus aureus [31]) was 2 mg/L, the MIC (Staphylococcus aureus [32]) was 4 mg/L and the MIC (Staphylococcus aureus [33]) was 4 mg/L. For the same compound, the MIC (Staphylococcus aureus [34]) was 128 mg/L (≈ 429 µM), the MIC (Staphylococcus aureus [35]) was 64 mg/L (≈ 214 µM) and the MIC (Staphylococcus aureus [36]) was 1 mg/L. The “fractional inhibitory concentration index (FICI)” value (Staphylococcus aureus [37]) was 0.1.

— ChEMBL document CHEMBL4330069, “Boosting the efficacy of anti-MRSA β-lactam antibiotics via an easily accessible, non-cytotoxic and orally bioavailable FtsZ inhibitor” (Eur J Med Chem, 2019)
